Measured values as given in ChEMBL document CHEMBL1212842, “Substrate specificity and inhibitory study of human airway trypsin-like protease” (Bioorg Med Chem, 2010).
Where a SMILES comes first, the peptide text is derived from it. [ ]: non-standard residue; d: D form. The star is where a group is joined. NH(3-CONH2-4-NO2-Ph) = NC(=O)c1cc(N*)ccc1[N+](=O)[O-]; AMC = Cc1cc(=O)oc2cc(N*)ccc12; 2Abz = Nc1ccccc1C(=O)O; Boc = CC(C)(C)OC(=O)*

Experiments:
Homo sapiens [1] = species on record: Homo sapiens; assay: Activity at human tryptase by FRET assay
Bos taurus [2] = species on record: Bos taurus; assay: Activity at bovine trypsin by FRET assay
Bos taurus [3] = species on record: Bos taurus; assay: Ratio of Kcat to Km for bovine trypsin by FRET assay
Homo sapiens [4] = species on record: Homo sapiens; assay: Ratio of Kcat to Km for human tryptase by FRET assay
[5] = target: T1, Suppressor of tumorigenicity 14 protein (Homo sapiens, UniProt Q9Y5Y6); assay: Inhibition of human matriptase by FRET assay
T1 sequence (Q9Y5Y6 whole entry): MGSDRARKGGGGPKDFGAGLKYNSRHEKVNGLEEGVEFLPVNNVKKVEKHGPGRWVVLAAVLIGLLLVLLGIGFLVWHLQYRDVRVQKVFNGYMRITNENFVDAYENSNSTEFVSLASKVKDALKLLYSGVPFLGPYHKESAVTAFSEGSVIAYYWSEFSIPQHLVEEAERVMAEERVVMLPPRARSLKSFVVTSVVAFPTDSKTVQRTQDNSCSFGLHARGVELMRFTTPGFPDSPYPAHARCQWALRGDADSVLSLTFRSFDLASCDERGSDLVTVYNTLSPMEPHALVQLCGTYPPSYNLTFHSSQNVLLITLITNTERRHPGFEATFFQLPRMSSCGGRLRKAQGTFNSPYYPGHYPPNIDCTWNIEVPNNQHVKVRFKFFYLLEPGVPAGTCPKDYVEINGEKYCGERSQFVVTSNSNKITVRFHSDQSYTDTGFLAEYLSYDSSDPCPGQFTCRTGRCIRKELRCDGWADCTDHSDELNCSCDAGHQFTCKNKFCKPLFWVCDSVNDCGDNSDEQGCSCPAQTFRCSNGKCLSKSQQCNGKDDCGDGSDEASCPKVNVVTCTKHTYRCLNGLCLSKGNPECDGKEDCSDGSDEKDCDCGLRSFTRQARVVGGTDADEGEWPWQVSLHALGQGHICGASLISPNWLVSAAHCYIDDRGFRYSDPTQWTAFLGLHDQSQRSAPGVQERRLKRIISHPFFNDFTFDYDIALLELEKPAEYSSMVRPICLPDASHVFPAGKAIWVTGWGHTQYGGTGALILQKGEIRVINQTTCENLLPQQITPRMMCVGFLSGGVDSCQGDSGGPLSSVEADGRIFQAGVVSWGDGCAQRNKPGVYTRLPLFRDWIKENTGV

[6] = Inhibition of bovine trypsin by FRET assay; set-up: species or system Bos taurus
[7] = Inhibition of human tryptase by FRET assay
[8] = target: T2, Transmembrane protease serine 11D (Homo sapiens, UniProt O60235); assay: Inhibition of human HAT by FRET assay
T2 sequence (O60235 whole entry): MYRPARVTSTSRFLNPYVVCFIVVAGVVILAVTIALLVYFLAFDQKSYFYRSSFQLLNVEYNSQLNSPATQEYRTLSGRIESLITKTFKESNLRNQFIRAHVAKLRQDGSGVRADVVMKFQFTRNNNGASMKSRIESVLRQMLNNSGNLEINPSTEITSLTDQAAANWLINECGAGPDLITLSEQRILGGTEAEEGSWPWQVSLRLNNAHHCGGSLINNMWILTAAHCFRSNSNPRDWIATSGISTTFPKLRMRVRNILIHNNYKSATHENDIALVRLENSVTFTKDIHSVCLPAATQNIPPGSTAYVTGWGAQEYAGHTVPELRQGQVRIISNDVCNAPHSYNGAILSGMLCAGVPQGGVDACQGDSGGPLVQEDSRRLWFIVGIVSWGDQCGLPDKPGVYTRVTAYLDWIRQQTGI
In short: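 Inhibitor at increasing concentrations (0–100 nM) was preincubated for 60 min with enzyme (20 nM) in Tris-HCl, pH 7.8. Chromogenic substrate (1.8–100 µM) was then added and absorbance was followed over time. For HAT, the substrate was an ABZ/ANB-labelled tetrapeptide. Ki was calculated from the initial velocities of hydrolysis.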

[9] = substrate: Cc1cc(=O)oc2cc(NC(=O)[C@H](CCCNC(=N)N)NC(=O)[C@H](CO)NC(=O)[C@H](Cc3ccccc3)NC(=O)OC(C)(C)C)ccc12; assay: (§1) Activity at human HAT by FRET assay
[10] = substrate: N=C(N)NCCC[C@H](NC(=O)c1ccccc1N)C(=O)N[C@@H](CCC(N)=O)C(=O)N[C@@H](CC(=O)O)C(=O)N[C@@H](CCCCN)C(=O)Nc1ccc([N+](=O)[O-])c(C(N)=O)c1; assay: as §1
[11] = substrate: N=C(N)NCCC[C@H](NC(=O)c1ccccc1N)C(=O)N[C@@H](CCC(N)=O)C(=O)N[C@@H](CC(=O)O)C(=O)N[C@@H](CCCNC(=N)N)C(=O)Nc1ccc([N+](=O)[O-])c(C(N)=O)c1; assay: as §1
[12] = substrate: Cc1cc(=O)oc2cc(NC(=O)[C@H](CCCNC(=N)N)NC(=O)[C@H](CO)NC(=O)[C@H](Cc3ccccc3)NC(=O)OC(C)(C)C)ccc12; assay: (§2) Ratio of Kcat to Km for human HAT by FRET assay
[13] = substrate: N=C(N)NCCC[C@H](NC(=O)c1ccccc1N)C(=O)N[C@@H](CCC(N)=O)C(=O)N[C@@H](CC(=O)O)C(=O)N[C@@H](CCCCN)C(=O)Nc1ccc([N+](=O)[O-])c(C(N)=O)c1; assay: as §2
[14] = substrate: N=C(N)NCCC[C@H](NC(=O)c1ccccc1N)C(=O)N[C@@H](CCC(N)=O)C(=O)N[C@@H](CC(=O)O)C(=O)N[C@@H](CCCNC(=N)N)C(=O)Nc1ccc([N+](=O)[O-])c(C(N)=O)c1; assay: as §2
[15] = substrate: Cc1cc(=O)oc2cc(NC(=O)[C@H](CCCNC(=N)N)NC(=O)[C@H](CO)NC(=O)[C@H](Cc3ccccc3)NC(=O)OC(C)(C)C)ccc12; assay: (§3) Ratio of Kcat to Km for human matriptase by FRET assay
[16] = substrate: N=C(N)NCCC[C@H](NC(=O)c1ccccc1N)C(=O)N[C@@H](CCC(N)=O)C(=O)N[C@@H](CC(=O)O)C(=O)N[C@@H](CCCCN)C(=O)Nc1ccc([N+](=O)[O-])c(C(N)=O)c1; assay: as §3
[17] = substrate: N=C(N)NCCC[C@H](NC(=O)c1ccccc1N)C(=O)N[C@@H](CCC(N)=O)C(=O)N[C@@H](CC(=O)O)C(=O)N[C@@H](CCCNC(=N)N)C(=O)Nc1ccc([N+](=O)[O-])c(C(N)=O)c1; assay: as §3
[18] = substrate: Cc1cc(=O)oc2cc(NC(=O)[C@H](CCCNC(=N)N)NC(=O)[C@H](CO)NC(=O)[C@H](Cc3ccccc3)NC(=O)OC(C)(C)C)ccc12; assay: (§4) Activity at human matriptase by FRET assay
[19] = substrate: N=C(N)NCCC[C@H](NC(=O)c1ccccc1N)C(=O)N[C@@H](CCC(N)=O)C(=O)N[C@@H](CC(=O)O)C(=O)N[C@@H](CCCCN)C(=O)Nc1ccc([N+](=O)[O-])c(C(N)=O)c1; assay: as §4
[20] = substrate: N=C(N)NCCC[C@H](NC(=O)c1ccccc1N)C(=O)N[C@@H](CCC(N)=O)C(=O)N[C@@H](CC(=O)O)C(=O)N[C@@H](CCCNC(=N)N)C(=O)Nc1ccc([N+](=O)[O-])c(C(N)=O)c1; assay: as §4

Cc1cc(=O)oc2cc(NC(=O)[C@H](CCCNC(=N)N)NC(=O)[C@H](CO)NC(=O)[C@H](Cc3ccccc3)NC(=O)OC(C)(C)C)ccc12 (Boc-Phe-Ser-Arg-{AMC})
Km (Homo sapiens [1]): 19.4 µM
kcat (Homo sapiens [1]): 53.6 ×10⁻¹ /s
Km (Bos taurus [2]): 16.5 µM
kcat (Bos taurus [2]): 72.3 ×10⁻¹ /s
kcat/Km (Bos taurus [3]): 442 ×10³ /M/s
kcat/Km (Homo sapiens [4]): 276 ×10³ /M/s

N=C(N)NCCC[C@H](NC(=O)c1ccccc1N)C(=O)N[C@@H](CCC(N)=O)C(=O)N[C@@H](CC(=O)O)C(=O)N[C@@H](CCCNC(=N)N)C(=O)Nc1ccc([N+](=O)[O-])c(C(N)=O)c1 (H-[2Abz]RQDR-{NH(3-CONH2-4-NO2-Ph)})
Km (Homo sapiens [1]): 155 µM
kcat (Homo sapiens [1]): 42.2 ×10⁻¹ /s
Km (Bos taurus [2]): 1120 µM
kcat (Bos taurus [2]): 1.4 ×10⁻¹ /s
kcat/Km (Bos taurus [3]): 0.2 ×10³ /M/s
kcat/Km (Homo sapiens [4]): 27.4 ×10³ /M/s

N=C(N)NCCC[C@H](NC(=O)c1ccccc1N)C(=O)N[C@@H](CCC(N)=O)C(=O)N[C@@H](CC(=O)O)C(=O)N[C@@H](CCCCN)C(=O)Nc1ccc([N+](=O)[O-])c(C(N)=O)c1 (H-[2Abz]RQDK-{NH(3-CONH2-4-NO2-Ph)})
Km (Homo sapiens [1]): 269 µM
kcat (Homo sapiens [1]): 11.8 ×10⁻¹ /s
Km (Bos taurus [2]): 1840 µM
kcat (Bos taurus [2]): 0.8 ×10⁻¹ /s
kcat/Km (Bos taurus [3]): 0.1 ×10³ /M/s
kcat/Km (Homo sapiens [4]): 6.7 ×10³ /M/s

N=C(N)NCCC[C@H](NC(=O)[C@H](CC(=O)O)NC(=O)[C@H](CCC(N)=O)NC(=O)[C@H](CCCNC(=N)N)NC(=O)c1ccccc1N)C(=O)O (H-[2Abz]RQDR-OH)
Ki [5]: 973 nM
Ki [6]: 3930 nM
Ki [7]: 2130 nM
Ki [8]: 54.3 nM

B1: Transmembrane protease serine 11D (Homo sapiens), O60235 (protein)
chain: T2 sequence (O60235 whole entry)
Km [9]: 43.6 µM
kcat [9]: 25.4 ×10⁻¹ /s
Km [10]: 12.3 µM
kcat [10]: 24.1 ×10⁻¹ /s
Km [11]: 25.4 µM
kcat [11]: 115 ×10⁻¹ /s
kcat/Km [12]: 58.2 ×10³ /M/s
kcat/Km [13]: 195 ×10³ /M/s
kcat/Km [14]: 454 ×10³ /M/s

B2: Suppressor of tumorigenicity 14 protein (Homo sapiens), Q9Y5Y6 (protein)
chain: T1 sequence (Q9Y5Y6 whole entry)
kcat/Km [15]: 356 ×10³ /M/s
kcat/Km [16]: 23.1 ×10³ /M/s
kcat/Km [17]: 98.4 ×10³ /M/s
Km [18]: 12.1 µM
kcat [18]: 42.8 ×10⁻¹ /s
Km [19]: 70.6 µM
kcat [19]: 16.3 ×10⁻¹ /s
Km [20]: 68.5 µM
kcat [20]: 67.4 ×10⁻¹ /s
